Experimental data published in PMC11362829 (RSC Advances, 2024).
≈ marks a conversion by molar mass, not a printed value.

Tests used:
[1] = test system: M. tuberculosis H37Rv mc^2 6206; assay: Screening against M. tuberculosis and MIC by Alamar Blue assay; assay type: cell-based; conditions: for MIC: Mycobacterium tuberculosis, H37RV, read-out: MIC against M. tuberculosis
[2] = Dilution of DMSO stock with the aqueous assay buffer; assay type: physicochemical; conditions: dilution for the 50 μM enzyme assay
[3] = target: T1, recombinant E. coli DXR enzyme (EcDXR) (Escherichia coli, UniProt P45568); assay: DXR enzyme inhibition assay; assay type: biochemical; conditions: for inhibition at 50 µM: read-out: % Inhibition at 50 μM, EcDXR, 50 μM; for inhibition at 100 µM: read-out: % Inhibition at 100 μM, in vitro EcDXR inhibition, 100 μM
T1 sequence (P45568 1-398): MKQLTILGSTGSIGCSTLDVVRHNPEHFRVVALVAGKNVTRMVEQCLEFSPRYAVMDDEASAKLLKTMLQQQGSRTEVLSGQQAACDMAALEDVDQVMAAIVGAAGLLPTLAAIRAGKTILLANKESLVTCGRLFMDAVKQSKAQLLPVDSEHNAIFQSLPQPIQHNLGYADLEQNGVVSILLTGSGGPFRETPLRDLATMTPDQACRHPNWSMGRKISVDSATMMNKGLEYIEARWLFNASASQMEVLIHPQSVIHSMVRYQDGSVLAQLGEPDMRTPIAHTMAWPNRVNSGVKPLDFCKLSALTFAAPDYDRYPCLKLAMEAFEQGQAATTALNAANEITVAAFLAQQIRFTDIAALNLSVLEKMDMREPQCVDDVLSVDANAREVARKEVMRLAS
Summary of the method: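 Recombinant E. coli DXR, assayed with a commercial kit following the vendor protocol. Test compound from a DMSO stock; final DMSO ~0.2% v/v or lower. Enzyme and compound pre-incubated with shaking for 10 minutes, then DXP added to start the reaction. NADPH consumption read kinetically at 340 nm. Inhibition taken at a single level or across five levels for IC50. IC50 from one representative experiment run in duplicate.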

[4] = test system: E. coli; assay: Screening against ESKAPE pathogens: E. coli; assay type: cell-based
Summary of the method: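 E. coli grown in LB at 37 °C with shaking at 200 rpm to turbidity, then diluted to OD600 0.02. Test compound freshly dissolved in DMSO and added at one of two single levels. Growth judged visually after 24 h at 37 °C against DMSO-treated controls.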

Which results are given for O=C(NC(c1ccc(Cl)c(Cl)c1)P(=O)(O)O)c1ccccc1O (stereo not drawn) [Compound 20e, ((3,4-Dichlorophenyl)(2-hydroxybenzamido)methyl)phosphonic acid]?
Effect on M. tuberculosis growth ([1]; 500 μM): inhibited M. tuberculosis growth; MIC [1]: > 250 µM; Behaviour during dilution with the aqueous buffer [2]: precipitated during dilution

Which inhibition at 50 µM [3] does the source give for O=C(NCCCc1ccccc1)c1ccc2ccccc2c1O [Compound 25c, 1-Hydroxy-N-(3-phenylpropyl)-2-naphthamide] here?
The inhibition at 50 µM was 31.3%.

Which results are given for O=C(NC(c1ccccc1)P(=O)(O)O)c1ccccc1O (stereo not drawn) [Compound 20a, ((2-Hydroxybenzamido)(phenyl)methyl)phosphonic acid]?
Effect on M. tuberculosis growth ([1]; 200 μM): none of the tested compounds affected M. tuberculosis growth; IC50 [3]: 33.2 µM; fold less potency than its counterpart 22a ([3]; EcDXR IC50 compared to 22a): ~2 fold; inhibition at 50 µM [3]: 94.6%

For O=CN(O)CCCP(=O)(O)O [FSM, Fosmidomycin, reference compound], which inhibition at 100 µM [3] is on record?
The inhibition at 100 µM was 100%.

For O=C(NCP(=O)(O)O)c1ccccc1O [Compound 20b, ((2-hydroxybenzamido)methyl)phosphonic acid], which “Behaviour during dilution with the aqueous buffer” value [2] is on record?
The value was “precipitated during dilution”.

With O=C(O)c1coc2ccccc2c1=O [Compound F10, Chromone-3-carboxylic acid] as the compound, how does the inhibition at 100 µM [3] read?
The inhibition at 100 µM was 100%.

With O=Cc1cccc(O)c1O [Compound F9, 2,3-dihydroxy benzaldehyde] as the compound, how does the inhibition at 100 µM [3] read?
Its inhibition at 100 µM is 86.5%.

With O=C(NC(c1ccccc1)P(=O)(O)O)c1cccc(O)c1O (stereo not drawn) [Compound 21a, ((2,3-Dihydroxybenzamido)(phenyl)methyl)phosphonic acid] as the compound, how does the “Effect on M. tuberculosis growth” value ([1]; 200 μM) read?
The value was “none of the tested compounds affected M. tuberculosis growth”.

What about the inhibition at 50 µM [3] of the same compound?
The inhibition at 50 µM was 66.5%.

Which inhibition at 50 µM [3] does the source give for CC(NC(=O)c1cccc(O)c1O)P(=O)(O)O (stereo not drawn) [Compound 21c, (1-(2,3-Dihydroxybenzamido)ethyl)phosphonic acid] here?
Its inhibition at 50 µM is 60.1%.

For CC(NC(=O)c1ccc2ccccc2c1O)P(=O)(O)O (stereo not drawn) [Compound 22c, (1-(1-Hydroxy-2-naphthamido)ethyl)phosphonic acid], which inhibition at 50 µM [3] is on record?
The inhibition at 50 µM was 84.2%.

Which “Effect on M. tuberculosis growth” value ([1]; 500 μM) does the source give for O=C(NCP(=O)(O)O)c1ccc2ccccc2c1O [Compound 22b, ((1-Hydroxy-2-naphthamido)methyl)phosphonic acid] here?
Its value is “inhibited M. tuberculosis growth”.

And the MIC [1]?
Its MIC is over 250 µM.

And the “Activity against E. coli” value [4]?
Its value is “inactive against E. coli”.

And the IC50 [3]?
The IC50 was 0.29 µM.

And the inhibition at 50 µM [3]?
Its inhibition at 50 µM is 76.3%.

For O=C(NCc1ccccc1)c1ccc2ccccc2c1O [Compound 25a, N-Benzyl-1-hydroxy-2-naphthamide], which “% Inhibition at 50 μM” value ([3]; EcDXR, 50 μM) is on record?
The value was 30.4%.

What about the inhibition at 50 µM [3] of the same compound?
The inhibition at 50 µM was 30%.

Which inhibition at 50 µM [3] does the source give for O=C(NC(c1cccc2ccccc12)P(=O)(O)O)c1cccc(O)c1O (stereo not drawn) [Compound 21d, ((2,3-Dihydroxybenzamido)(naphthalen-1-yl)methyl)phosphonic acid] here?
The inhibition at 50 µM was 78.5%.

Which “Effect on M. tuberculosis growth” value ([1]; 200 μM) does the source give for O=C(NC(c1ccccc1)P(=O)(O)O)c1coc2ccccc2c1=O (stereo not drawn) [Compound 23a, ((4-Oxo-4H-chromene-3-carboxamido)(phenyl)methyl)phosphonic acid] here?
The value was “none of the tested compounds affected M. tuberculosis growth”.

What about the IC50 [3] of the same compound?
Its IC50 is 6.09 µM.

And the inhibition at 50 µM [3]?
Its inhibition at 50 µM is 79.8%.

What does the source list for O=C(NC(c1cccc2ccccc12)P(=O)(O)O)c1ccccc1O (stereo not drawn) [Compound 20d, ((2-Hydroxybenzamido)(naphthalen-1-yl)methyl)phosphonic acid]?
Effect on M. tuberculosis growth ([1]; 500 μM): inhibited M. tuberculosis growth; MIC [1]: > 250 µM; IC50 [3]: 32.9 µM; folds less potent than 22d ([3]; EcDXR IC50 compared to 22d): ~8 fold; inhibition at 50 µM [3]: 81.3%

Which “Effect on M. tuberculosis growth” value ([1]; 500 μM) does the source give for O=C(NC(c1cccc2ccccc12)P(=O)(O)O)c1ccc2ccccc2c1O (stereo not drawn) [Compound 22d, ((1-Hydroxy-2-naphthamido)(naphthalen-1-yl)methyl)phosphonic acid] here?
The value was “inhibited M. tuberculosis growth”.

And the MIC [1]?
The MIC was 125 µM (≈ 50.9 µg/mL).

What about the “Activity against E. coli” value [4] of the same compound?
Its value is “inactive against E. coli”.

And the IC50 [3]?
Its IC50 is 4.44 µM.

What about the “fold improvement in IC50 value compared to 22a” value ([3]; EcDXR IC50 compared to 22a) of the same compound?
Its value is about 4 fold.

And the inhibition at 50 µM [3]?
The inhibition at 50 µM was 73.7%.

Which inhibition at 100 µM [3] does the source give for O=C(O)c1cccc(O)c1O [Compound F2, 2,3-Dihydroxy benzoic acid] here?
The inhibition at 100 µM was 93.3%.

Which “Behaviour during dilution with the aqueous buffer” value [2] does the source give for CC(NC(=O)c1ccccc1O)P(=O)(O)O (stereo not drawn) [Compound 20c, (1-(2-Hydroxybenzamido)ethyl)phosphonic acid] here?
The value was “precipitated during dilution”.

For O=C(NCP(=O)(O)O)c1cccc(O)c1O [Compound 21b, ((2,3-Dihydroxybenzamido)methyl)phosphonic acid], which inhibition at 50 µM [3] is on record?
Its inhibition at 50 µM is 68.4%.

With O=C(O)c1ccc2ccccc2c1O [Compound F7, 1-Hydroxy-2-naphthoic acid] as the compound, how does the inhibition at 100 µM [3] read?
The inhibition at 100 µM was 100%.

With O=C(NCCc1ccccc1)c1ccc2ccccc2c1O [Compound 25b, 1-Hydroxy-N-phenethyl-2-naphthamide] as the compound, how does the inhibition at 50 µM [3] read?
Its inhibition at 50 µM is 4.69%.

With O=C(NC(c1ccccc1)P(=O)(O)O)c1ccc2ccccc2c1O (stereo not drawn) [Compound 22a, ((1-Hydroxy-2-naphthamido)(phenyl)methyl)phosphonic acid] as the compound, how does the “Effect on M. tuberculosis growth” value ([1]; 200 μM) read?
Its value is “none of the tested compounds affected M. tuberculosis growth”.

What about the IC50 [3] of the same compound?
Its IC50 is 16.9 µM.

What about the “folds lower potency than 22b” value ([3]; EcDXR IC50 compared to 22b) of the same compound?
Its value is about 57 fold.

What about the inhibition at 50 µM [3] of the same compound?
The inhibition at 50 µM was 70.9%.

Which inhibition at 100 µM [3] does the source give for O=C(O)c1ccccc1O [Compound F12, Salicylic acid] here?
The inhibition at 100 µM was 87.4%.
